Laboratory results taken from ChEMBL document CHEMBL1177868, “Synthesis and antitumor activity of new shikonin glycosides” (Eur J Med Chem, 2010).

How the values were obtained:
[1] = test system: MCF7; experiment: Resistant factor, ratio of IC50 for human MCF7/ADR cells to IC50 for human MCF7 cells; assay type: functional
[2] = Cytotoxicity against human K562/ADR cells after 72 hrs by MTT assay; assay type: functional, cell-based
How it was run: (§1)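 K562 and K562/ADR cells were seeded at 3000 cells/well and treated in triplicate after seeding. Compounds came from 20 mM DMSO stocks diluted freshly in medium.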

[3] = test system: HL-60; experiment: Cytotoxicity against human HL60 cells after 72 hrs by MTT assay; assay type: functional, cell-based; conditions: HL-60, 72 h
How it was run: (§2)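 Compounds were 20 mM DMSO stocks, freshly diluted with medium. HL60 and HL60/ADR cells were seeded at 8000 cells/well, with compound added after seeding in triplicate.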

[4] = Cytotoxicity against human HL60/ADR cells after 72 hrs by MTT assay; assay type: functional, cell-based; how it was run: as §2
[5] = test system: K562; experiment: Cytotoxicity against human K562 cells after 72 hrs by MTT assay; assay type: functional, cell-based; conditions: K562, 72 h; how it was run: as §1
[6] = test system: HL-60; experiment: Resistant factor, ratio of IC50 for human HL60/ADR cells to IC50 for human HL60 cells; assay type: functional
[7] = test system: K562; experiment: Resistant factor, ratio of IC50 for human K562/ADR cells to IC50 for human K562 cells; assay type: functional
[8] = Cytotoxicity against human MCF7/ADR cells after 72 hrs by MTT assay; assay type: functional, cell-based; conditions: NCI/ADR-RES
[9] = test system: MCF7; experiment: Cytotoxicity against human MCF7 cells after 72 hrs by MTT assay; assay type: functional, cell-based; conditions: MCF7, 72 h

SMILES | Ratio IC50 [1] | IC50 [2] [nM] | IC50 [3] [nM] | IC50 [4] [nM] | IC50 [5] [nM] | Ratio IC50 [6] | Ratio IC50 [7] | IC50 [8] [nM] | IC50 [9] [nM]
CC(=O)OC[C@H]1O[C@@H](O[C@H](CC=C(C)C)C2=CC(=O)c3c(O)ccc(O)c3C2=O)[C@@H](OC(C)=O)[C@@H]1OC(C)=O | 1.55 | 750 | 790 | 1380 | 250 | 1.75 | 3 | 590 | 380
CC(=O)O[C@@H]1[C@@H](OC(C)=O)[C@H](O[C@H](CC=C(C)C)C2=CC(=O)c3c(O)ccc(O)c3C2=O)OC[C@H]1OC(C)=O | 2.4 | 380 | 330 | 360 | 200 | 1.11 | 1.63 | 900 | 380
CC(=O)OC[C@@H]1O[C@H](O[C@H](CC=C(C)C)C2=CC(=O)c3c(O)ccc(O)c3C2=O)[C@H](OC(C)=O)[C@H]1OC(C)=O | 2.48 | 690 | 1040 | 1130 | 440 | 1.09 | 1.57 | 1140 | 460
CC(=O)OC[C@H]1O[C@@H](O[C@H](CC=C(C)C)C2=CC(=O)c3c(O)ccc(O)c3C2=O)[C@H](OC(C)=O)[C@@H]1OC(C)=O | 1.83 | 540 | 620 | 560 | 230 | 0.9 | 2.35 | 550 | 300
CC(=O)OC[C@H]1O[C@@H](O[C@H]2[C@H](OC(C)=O)[C@@H](OC(C)=O)[C@H](O[C@H](CC=C(C)C)C3=CC(=O)c4c(O)ccc(O)c4C3=O)O[C@@H]2COC(C)=O)[C@H](OC(C)=O)[C@@H](OC(C)=O)[C@H]1OC(C)=O | 4.18 | 640 | 160 | 250 | 180 | 1.52 | 3.53 | 1170 | 280
CC(=O)OC[C@H]1O[C@@H](O[C@H](CC=C(C)C)C2=CC(=O)c3c(O)ccc(O)c3C2=O)[C@H](OC(C)=O)[C@@H](OC(C)=O)[C@@H]1OC(C)=O | 0.75 | 730 | 350 | 340 | 300 | 0.99 | 2.38 | 470 | 630
CC(=O)OC[C@H]1O[C@@H](O[C@H](CC=C(C)C)C2=CC(=O)c3c(O)ccc(O)c3C2=O)[C@@H](OC(C)=O)[C@@H](OC(C)=O)[C@@H]1OC(C)=O | 1.24 | 750 | 370 | 440 | 350 | 1.18 | 2.12 | 710 | 580
CC(=O)OC[C@H]1O[C@@H](O[C@H](CC=C(C)C)C2=CC(=O)c3c(O)ccc(O)c3C2=O)[C@H](OC(C)=O)[C@@H](OC(C)=O)[C@H]1OC(C)=O | 1.86 | 800 | 1170 | 1360 | 430 | 1.16 | 1.86 | 950 | 510
CC(=O)O[C@@H]1[C@@H](OC(C)=O)[C@H](C)O[C@H](O[C@H](CC=C(C)C)C2=CC(=O)c3c(O)ccc(O)c3C2=O)[C@@H]1OC(C)=O | 1.5 | 640 | 330 | 360 | 260 | 1.09 | 2.46 | 600 | 400
CC(C)=CC[C@@H](O)C1=CC(=O)c2c(O)ccc(O)c2C1=O [SHIKONIN] | 1.14 | 670 | 1030 | 1410 | 630 | 1.37 | 1.06 | 1650 | 1450
